# Data reported in article PMC4367188 (ACS Chemical Neuroscience, 2015).
# Columns and labels:
# [1] = target: hERG potassium channel (Homo sapiens, UniProt Q12809); assay: Lead Profiling Screen radioligand binding
# [2] = test system: Glutamate, NMDA, Agonism; assay: Lead Profiling Screen radioligand binding; details: 10 μM ML352
# [3] = target: Adrenergic α1A (Rattus norvegicus, UniProt P43140); assay: Lead Profiling Screen radioligand binding
# [4] = target: dopamine transporter (DAT) (Homo sapiens, UniProt Q01959); assay: [3H]DA uptake in HEK293 hDAT cells; assay type: cell-based; details: transfected HEK 293 cells
# Chain of dopamine transporter (DAT) (Q01959 whole entry): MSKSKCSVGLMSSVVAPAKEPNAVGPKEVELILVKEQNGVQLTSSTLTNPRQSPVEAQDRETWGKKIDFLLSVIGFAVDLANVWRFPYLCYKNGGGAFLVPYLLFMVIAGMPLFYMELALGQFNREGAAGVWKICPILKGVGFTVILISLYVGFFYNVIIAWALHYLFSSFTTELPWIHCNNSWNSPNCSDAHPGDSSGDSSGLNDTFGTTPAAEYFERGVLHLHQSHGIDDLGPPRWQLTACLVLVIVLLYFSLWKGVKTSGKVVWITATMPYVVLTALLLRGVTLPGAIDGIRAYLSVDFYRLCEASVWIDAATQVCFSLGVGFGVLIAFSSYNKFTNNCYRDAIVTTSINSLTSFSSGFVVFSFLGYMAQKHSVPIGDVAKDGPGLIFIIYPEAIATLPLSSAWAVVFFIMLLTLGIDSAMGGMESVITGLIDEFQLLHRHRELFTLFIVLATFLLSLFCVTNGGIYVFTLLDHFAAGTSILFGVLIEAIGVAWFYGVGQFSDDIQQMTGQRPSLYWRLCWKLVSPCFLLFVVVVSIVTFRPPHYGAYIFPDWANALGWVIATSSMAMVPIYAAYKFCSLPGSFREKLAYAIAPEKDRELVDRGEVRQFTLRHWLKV
# [5] = target: Muscarinic M1 (Homo sapiens, UniProt P11229); assay: Lead Profiling Screen radioligand binding
# [6] = target: GABAB1A (Homo sapiens, UniProt Q9UBS5); assay: Lead Profiling Screen radioligand binding
# [7] = target: Glucocorticoid (Homo sapiens, UniProt P04150); assay: Lead Profiling Screen radioligand binding
# Chain of Glucocorticoid (P04150 whole entry): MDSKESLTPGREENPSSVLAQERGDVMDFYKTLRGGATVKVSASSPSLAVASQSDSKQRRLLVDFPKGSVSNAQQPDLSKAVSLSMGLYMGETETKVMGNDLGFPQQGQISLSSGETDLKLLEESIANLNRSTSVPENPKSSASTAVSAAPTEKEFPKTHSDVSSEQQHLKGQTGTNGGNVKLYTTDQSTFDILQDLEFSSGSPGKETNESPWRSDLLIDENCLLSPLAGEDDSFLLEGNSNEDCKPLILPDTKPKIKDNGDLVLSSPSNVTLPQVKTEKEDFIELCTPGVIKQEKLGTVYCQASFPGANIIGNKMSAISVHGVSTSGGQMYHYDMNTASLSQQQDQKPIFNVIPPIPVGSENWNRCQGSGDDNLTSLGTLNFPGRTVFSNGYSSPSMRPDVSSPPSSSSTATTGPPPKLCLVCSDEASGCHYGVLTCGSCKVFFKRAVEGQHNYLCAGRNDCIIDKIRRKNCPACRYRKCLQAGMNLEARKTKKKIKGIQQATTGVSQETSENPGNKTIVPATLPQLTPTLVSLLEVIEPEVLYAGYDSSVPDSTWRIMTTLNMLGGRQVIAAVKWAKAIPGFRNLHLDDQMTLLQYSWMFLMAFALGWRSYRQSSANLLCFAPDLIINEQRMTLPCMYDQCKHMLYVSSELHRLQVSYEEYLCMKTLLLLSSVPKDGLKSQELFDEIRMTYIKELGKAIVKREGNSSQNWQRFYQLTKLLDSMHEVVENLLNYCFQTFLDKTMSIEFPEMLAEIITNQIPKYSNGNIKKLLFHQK
# [8] = target: T1, hCHT (Homo sapiens, UniProt Q9GZV3); assay: [3H]HC-3 binding to membranes from HEK hCHT cells; details: for [3H]HC-3 binding Bmax: relative to control
# T1 sequence (Q9GZV3 1-580): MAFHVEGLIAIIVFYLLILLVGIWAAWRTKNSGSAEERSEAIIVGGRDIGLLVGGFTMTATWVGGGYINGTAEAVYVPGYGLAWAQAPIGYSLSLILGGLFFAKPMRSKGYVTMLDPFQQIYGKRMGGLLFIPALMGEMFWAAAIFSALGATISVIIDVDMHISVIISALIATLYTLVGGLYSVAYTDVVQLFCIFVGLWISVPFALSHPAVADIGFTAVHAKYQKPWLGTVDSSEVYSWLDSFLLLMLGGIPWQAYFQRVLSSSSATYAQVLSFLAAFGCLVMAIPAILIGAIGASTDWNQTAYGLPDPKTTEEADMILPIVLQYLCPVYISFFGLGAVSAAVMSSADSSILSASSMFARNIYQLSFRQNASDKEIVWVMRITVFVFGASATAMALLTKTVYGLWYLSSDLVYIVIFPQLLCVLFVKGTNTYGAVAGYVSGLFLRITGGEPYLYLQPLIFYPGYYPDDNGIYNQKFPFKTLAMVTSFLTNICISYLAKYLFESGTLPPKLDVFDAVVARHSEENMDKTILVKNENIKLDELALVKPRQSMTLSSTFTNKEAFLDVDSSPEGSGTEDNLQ
# [9] = target: hCHT LV-AA (Homo sapiens, UniProt Q9GZV3, L531A/V532A); assay: [3H]choline uptake in HEK 293 cells transfected with hCHT LV-AA; assay type: cell-based; details: ML352 at 200 or 800 nM in saturation choline transport assays
# [10] = intrinsic clearance in hepatic microsomes; assay type: in vitro ADME; details: rat; predicted hepatic clearance from microsomal CLint
# [11] = target: Endothelin ETA (Homo sapiens, UniProt P25101); assay: Lead Profiling Screen radioligand binding
# [12] = target: Estrogen Erα (Homo sapiens, UniProt P03372); assay: Lead Profiling Screen radioligand binding
# Chain of Estrogen Erα (P03372 whole entry): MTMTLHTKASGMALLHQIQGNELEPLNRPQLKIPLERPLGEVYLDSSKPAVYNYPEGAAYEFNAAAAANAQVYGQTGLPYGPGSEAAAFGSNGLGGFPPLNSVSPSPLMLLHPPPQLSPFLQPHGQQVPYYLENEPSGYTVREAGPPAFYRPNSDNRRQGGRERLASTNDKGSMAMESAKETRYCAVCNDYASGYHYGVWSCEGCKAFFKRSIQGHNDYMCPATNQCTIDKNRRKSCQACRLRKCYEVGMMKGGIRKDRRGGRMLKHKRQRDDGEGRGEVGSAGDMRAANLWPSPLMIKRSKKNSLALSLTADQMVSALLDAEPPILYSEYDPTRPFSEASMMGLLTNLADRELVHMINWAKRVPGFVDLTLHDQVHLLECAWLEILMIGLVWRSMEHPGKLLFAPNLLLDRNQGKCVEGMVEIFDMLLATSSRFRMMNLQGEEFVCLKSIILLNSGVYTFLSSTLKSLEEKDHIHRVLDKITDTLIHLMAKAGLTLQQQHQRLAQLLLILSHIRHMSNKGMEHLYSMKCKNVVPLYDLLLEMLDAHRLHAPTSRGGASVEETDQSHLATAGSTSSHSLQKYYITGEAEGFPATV
# [13] = target: Melatonin MT1 (Homo sapiens, UniProt P48039); assay: Lead Profiling Screen radioligand binding
# Chain of Melatonin MT1 (P48039 whole entry): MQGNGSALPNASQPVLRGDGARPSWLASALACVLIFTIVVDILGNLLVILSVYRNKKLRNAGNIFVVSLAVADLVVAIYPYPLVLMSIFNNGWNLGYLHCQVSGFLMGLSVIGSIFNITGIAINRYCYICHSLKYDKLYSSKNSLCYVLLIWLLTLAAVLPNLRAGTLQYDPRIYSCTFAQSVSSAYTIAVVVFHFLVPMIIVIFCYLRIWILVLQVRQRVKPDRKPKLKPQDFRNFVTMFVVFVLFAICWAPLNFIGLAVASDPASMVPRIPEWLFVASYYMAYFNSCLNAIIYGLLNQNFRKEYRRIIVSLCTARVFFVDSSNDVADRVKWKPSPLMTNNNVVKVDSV
# [14] = test system: GABAA, Flunitrazepam, Central; assay: Lead Profiling Screen radioligand binding; details: 10 μM ML352
# [15] = target: Adrenergic α2A (Homo sapiens, UniProt P08913); assay: Lead Profiling Screen radioligand binding
# Chain of Adrenergic α2A (P08913 whole entry): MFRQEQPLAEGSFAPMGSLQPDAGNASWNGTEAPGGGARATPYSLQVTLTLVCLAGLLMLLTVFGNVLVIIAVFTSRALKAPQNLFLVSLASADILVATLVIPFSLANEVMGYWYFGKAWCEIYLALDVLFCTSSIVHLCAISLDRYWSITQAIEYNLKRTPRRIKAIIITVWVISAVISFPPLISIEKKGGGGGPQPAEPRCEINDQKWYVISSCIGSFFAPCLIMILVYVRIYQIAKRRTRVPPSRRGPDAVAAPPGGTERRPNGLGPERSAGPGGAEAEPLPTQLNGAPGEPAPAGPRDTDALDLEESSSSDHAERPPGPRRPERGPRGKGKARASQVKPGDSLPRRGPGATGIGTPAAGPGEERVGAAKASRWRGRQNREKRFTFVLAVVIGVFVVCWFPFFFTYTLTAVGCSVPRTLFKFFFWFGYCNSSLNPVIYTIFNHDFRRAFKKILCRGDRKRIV
# [16] = test system: Phorbol Ester; assay: Lead Profiling Screen radioligand binding; details: 10 μM ML352
# [17] = target: Adrenergic α1D (Homo sapiens, UniProt P25100); assay: Lead Profiling Screen radioligand binding
# Chain of Adrenergic α1D (P25100 whole entry): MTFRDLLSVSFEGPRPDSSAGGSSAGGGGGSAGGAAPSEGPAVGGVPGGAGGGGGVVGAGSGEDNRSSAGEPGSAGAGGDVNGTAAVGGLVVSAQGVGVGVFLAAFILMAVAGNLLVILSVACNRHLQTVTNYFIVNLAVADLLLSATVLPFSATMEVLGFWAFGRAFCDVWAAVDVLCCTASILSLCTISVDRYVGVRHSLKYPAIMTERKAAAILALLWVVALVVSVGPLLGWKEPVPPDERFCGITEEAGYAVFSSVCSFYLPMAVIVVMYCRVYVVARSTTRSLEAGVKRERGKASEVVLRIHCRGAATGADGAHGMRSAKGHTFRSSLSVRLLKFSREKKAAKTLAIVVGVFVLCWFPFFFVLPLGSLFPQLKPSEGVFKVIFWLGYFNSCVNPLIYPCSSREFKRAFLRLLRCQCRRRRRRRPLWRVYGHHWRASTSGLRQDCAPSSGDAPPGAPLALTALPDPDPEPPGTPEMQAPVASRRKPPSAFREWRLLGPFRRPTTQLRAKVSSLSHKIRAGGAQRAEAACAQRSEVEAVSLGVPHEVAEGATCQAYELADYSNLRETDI
# [18] = target: Sertonin (5-Hydroxytrptamine) 5-HT2B (Homo sapiens, UniProt P41595); assay: Lead Profiling Screen radioligand binding
# Chain of Sertonin (5-Hydroxytrptamine) 5-HT2B (P41595 whole entry): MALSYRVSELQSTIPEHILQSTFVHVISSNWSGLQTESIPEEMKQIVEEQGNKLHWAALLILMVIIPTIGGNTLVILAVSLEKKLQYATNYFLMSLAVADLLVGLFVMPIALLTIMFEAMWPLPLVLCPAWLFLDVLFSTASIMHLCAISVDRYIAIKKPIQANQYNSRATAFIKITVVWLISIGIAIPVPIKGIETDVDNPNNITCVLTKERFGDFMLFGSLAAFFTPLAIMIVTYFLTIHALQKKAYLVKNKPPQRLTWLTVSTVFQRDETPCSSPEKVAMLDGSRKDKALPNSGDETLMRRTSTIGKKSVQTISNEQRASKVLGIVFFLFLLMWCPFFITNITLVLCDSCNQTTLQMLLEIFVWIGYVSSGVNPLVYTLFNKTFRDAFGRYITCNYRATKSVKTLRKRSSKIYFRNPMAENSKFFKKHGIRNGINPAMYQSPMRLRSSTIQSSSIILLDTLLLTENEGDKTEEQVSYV
# [19] = intrinsic clearance in hepatic microsomes; assay type: in vitro ADME; details: human; predicted hepatic clearance from microsomal CLint
# [20] = target: Neuropeptide Y Y1 (Homo sapiens, UniProt P25929); assay: Lead Profiling Screen radioligand binding
# Chain of Neuropeptide Y Y1 (P25929 whole entry): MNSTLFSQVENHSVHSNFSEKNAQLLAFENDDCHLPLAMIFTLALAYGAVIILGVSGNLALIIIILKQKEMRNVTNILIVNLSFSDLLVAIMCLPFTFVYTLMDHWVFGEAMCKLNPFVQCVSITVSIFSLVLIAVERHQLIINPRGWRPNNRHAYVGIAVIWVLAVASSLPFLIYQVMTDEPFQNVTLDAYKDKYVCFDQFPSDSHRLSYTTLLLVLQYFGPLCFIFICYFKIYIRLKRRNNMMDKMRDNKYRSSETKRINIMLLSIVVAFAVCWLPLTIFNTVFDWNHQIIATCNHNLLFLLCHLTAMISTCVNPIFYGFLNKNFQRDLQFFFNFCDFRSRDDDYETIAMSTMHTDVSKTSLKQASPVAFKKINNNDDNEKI
# [21] = pharmacokinetics in male Sprague-Dawley rats; details: rat
# [22] = target: Dopamine D1 (Homo sapiens, UniProt P21728); assay: Lead Profiling Screen radioligand binding
# [23] = target: DAT (Mus musculus, UniProt Q61327); assay: dopamine uptake in mouse forebrain synaptosomes; assay type: biochemical; details: 5 μM ML352
# How it was run: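 Crude P2 synaptosomes from forebrains of male C57BL/6J mice (8–10 weeks), taken after decapitation under urethane. Incubated 10 min at 37 °C in Krebs bicarbonate buffer with 100 nM [3H]dopamine or [3H]serotonin ± test compound. Stopped on ice, rapidly filtered, counted by scintillation. Specific uptake defined with cocaine 1 μM (DAT) or citalopram 1 μM (SERT). Protein by BCA; n = 3.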
# [24] = target: Platelet Activating Factor (PAF) (Homo sapiens, UniProt P25105); assay: Lead Profiling Screen radioligand binding
# [25] = target: Prostanoid EP4 (Homo sapiens, UniProt P35408); assay: Lead Profiling Screen radioligand binding
# Chain of Prostanoid EP4 (P35408 whole entry): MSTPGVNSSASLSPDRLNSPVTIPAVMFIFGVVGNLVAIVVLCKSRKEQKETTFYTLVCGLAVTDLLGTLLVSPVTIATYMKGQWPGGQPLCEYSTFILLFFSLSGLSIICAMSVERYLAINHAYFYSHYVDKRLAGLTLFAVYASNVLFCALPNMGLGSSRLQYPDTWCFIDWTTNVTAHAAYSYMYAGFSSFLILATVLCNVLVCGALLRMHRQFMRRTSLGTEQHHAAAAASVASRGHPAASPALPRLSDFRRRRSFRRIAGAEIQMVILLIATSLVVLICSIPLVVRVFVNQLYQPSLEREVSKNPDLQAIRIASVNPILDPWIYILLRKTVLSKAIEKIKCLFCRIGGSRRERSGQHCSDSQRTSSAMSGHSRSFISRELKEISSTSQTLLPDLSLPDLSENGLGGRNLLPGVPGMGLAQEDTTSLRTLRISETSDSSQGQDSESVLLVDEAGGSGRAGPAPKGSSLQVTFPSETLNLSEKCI
# [26] = target: Adrenergic α1B (Rattus norvegicus, UniProt P15823); assay: Lead Profiling Screen radioligand binding
# [27] = test system: Thyroid Hormone; assay: Lead Profiling Screen radioligand binding; details: 10 μM ML352
# [28] = target: Adenosine A1 (Homo sapiens, UniProt P30542); assay: Lead Profiling Screen radioligand binding
# [29] = test system: Calcium Channel L-Type, Benzothiazepine; assay: Lead Profiling Screen radioligand binding; details: 10 μM ML352
# [30] = test system: Sodium Channel, Site 2; assay: Lead Profiling Screen radioligand binding; details: 10 μM ML352
# [31] = target: Calcium Channel N-Type (Rattus norvegicus, UniProt Q02294); assay: Lead Profiling Screen radioligand binding
# [32] = target: norepinephrine transporter (NET) (Homo sapiens, UniProt P23975); assay: [3H]NE uptake in HEK293 hNET cells; assay type: cell-based; details: transfected HEK 293 cells
# [33] = test system: GABAA, Muscimol, Central; assay: Lead Profiling Screen radioligand binding; details: 10 μM ML352
compound,measurement,setting,value
"COc1ccc(C(=O)NCc2cc(C(C)C)no2)cc1OC1CCN(C)CC1 [ML352, N-((3-isopropylisoxazol-5-yl)methyl)-4-methoxy-3-((1-methylpiperidin-4-yl)oxy)benzamide]",inhibition at 10 µM,[1],16%
same,% inhibition,[2],1%
same,inhibition at 10 µM,[3],23%
same,inhibitory activity at DAT,[4],lack of inhibitory activity
same,inhibition at 10 µM,[5],32%
same,inhibition at 10 µM,[6],-9%
same,inhibition at 10 µM,[7],-1%
same,[3H]HC-3 binding Bmax,[8]; 200 nM ML352,80.3 ± 3.8%
same,[3H]HC-3 binding Bmax,[8]; 800 nM ML352,48.9 ± 4.1%
same,mode of inhibition of [3H]HC-3 binding,"[8]; transfected cell membranes, 200 and 800 nM ML352",noncompetitive inhibition
same,mode of choline uptake inhibition,[9],noncompetitively inhibits
same,CLhep,[10],40.3 mL/min/kg
same,inhibition at 10 µM,[11],-3%
same,inhibition at 10 µM,[12],4%
same,inhibition at 10 µM,[13],5%
same,% inhibition,[14],6%
same,inhibition at 10 µM,[15],43%
same,% inhibition,[16],5%
same,inhibition at 10 µM,[17],24%
same,inhibition at 10 µM,[18],-7%
same,CLhep,[19],6.9 mL/min/kg
same,inhibition at 10 µM,[20],-2%
same,clearance,"[21]; in vivo, iv, 1 mg/kg",107 mL/min/kg
same,half-life,"[21]; in vivo, iv, 1 mg/kg",30 min
same,AUC,"[21]; plasma, iv, 1 mg/kg",150 ng·h/mL
same,AUC,"[21]; plasma, po, 2.3 mg/kg",77.5 ng·h/mL
same,Cmax,"[21]; plasma, po, 2.3 mg/kg",32.6 ng/mL
same,Tmax,"[21]; plasma, po, 2.3 mg/kg",15 min
same,bioavailability,"[21]; plasma, po, 2.3 mg/kg",22%
same,inhibition at 10 µM,[22],9%
same,inhibition of DAT,[23],fails to inhibit
same,inhibition at 10 µM,[24],-4%
same,inhibition at 10 µM,[25],-7%
same,inhibition at 10 µM,[26],3%
same,% inhibition,[27],6%
same,inhibition at 10 µM,[28],-5%
same,% inhibition,[29],3%
same,% inhibition,[30],20%
same,inhibition at 10 µM,[31],-1%
same,inhibitory activity at NET,[32],lack of inhibitory activity
same,% inhibition,[33],9%
